Bioassay records from PubChem.
Measles CPE: protection of cells from measles virus; Measles virus-infected cells, CPE protection, absorbance; protection (pct of control), % at 4 µM; 140,000 tested, 1.5% active; AID 841; in the data active means protection mostly above about 24%, no sharp cut-off; inactive means mostly below about 26%
RAM network inh: blocks the yeast RAM network. S. cerevisiae dse1pr::URA3 reporter, 5-FOA growth OD615, 2 d; analog-sensitive cbk1-as2 kinase mutant strain. inhibition, % at 50 µM. 190,000 tested, 1.8% active. AID 868;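 active means inhibition above a set limit, 3 SD over mean compound inhibition, cut at about 8.4% in these data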;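 further: 0% = DMSO-only wells with no growth and 100% = 10 µM 1-NA-PP1 full growth; inhibition rescues growth on 5-FOA so higher OD means more RAM inhibition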
Yeast growth inh: reduces growth of yeast BB579 in restrictive medium; S. cerevisiae BB579 growth, OD615, 48 h; inhibition, % at 10 µM; 140,000 tested, 0.51% active; AID 804;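 active means inhibition above a set limit, 3 SD over the mean compound inhibition, cut at about 44% in these data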
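test system = yeast BB579 (DeaD) | buffer or medium = restrictive CSMM-D medium | doses = single compound dose of 10 µM, 0.25% DMSO final | times = 4 h preincubation and 48 h exposure at 30 °C | technique = culture absorbance at 615 nm | benchmarks = amphotericin B 10 µg/mL, positive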
Yeast life ext: extends the lifespan of yeast; 130,000 tested, 0.68% active; AID 775; S. cerevisiae growth with nicotinamide, OD615; deaD strain in restrictive glucose medium; inhibition of the nicotinamide effect, % at 10 µM;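 active means inhibition above a set limit, placed 3 SD over the median of all compounds, cut at about 26% in these data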;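 further: 0% = nicotinamide-treated wells and 100% = cells grown without nicotinamide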
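System: Modified budding yeast, DeaD strain | Buffer or medium: Restrictive glucose medium | Also added: 1.5 mM nicotinamide | Doses: 10 µM single point, 0.25% DMSO | Schedule: 48 h compound exposure at 30 °C, humidified | Detection: Absorbance at 615 nm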
* hit, by the source's call; nt = no result shown. Rows were chosen to be rich in hits. Some 3.8% of all compounds tested hit in one or more screens of this group.

SMILES | Measles CPE | RAM network inh | Yeast growth inh | Yeast life ext
COc1ccc(C)cc1-n1nnnc1SC/C(O)=C(\C#N)c1nc2ccccc2[nH]1 | 0 | 9.1* | -4 | -2
CCOc1ccc(N=C(C)c2ccccc2O)cc1 | 16 | 1 | -24 | -10
COc1ccnc(Oc2ccc(C)cc2)c1C#N | 67* | 0 | -48 | -21
CCn1nc(NC(=O)c2ccccn2)c2cc3cccc(C)c3nc21 | 5 | 7 | -44 | -9
Cc1nc(SCC(=O)O)c(C#N)c(C)c1CC(=O)c1ccccc1 | nt | 6 | nt | nt
O=C(c1cc(COc2c(F)cccc2F)on1)N1CCC(c2ccccc2F)C1 (stereo not drawn) | nt | 6 | nt | nt
O=C(c1ccco1)N(CCC(c1ccccc1)c1ccco1)Cc1ccccc1 (stereo not drawn) | 18 | 11* | -29 | 9
COc1ccccc1N1CCN(C(=O)CN(C)S(=O)(=O)c2cc(C)ccc2OC)CC1 | nt | 0 | nt | nt
CCOC(=O)Cc1csc(NC(=S)NC(=O)C(C)(C)C)n1 | 5 | 0 | -29 | -6
Nc1nc2ccccc2nc1N | 4 | 0 | -8 | -1
CN(Cc1cn(-c2ccccc2)nc1-c1ccc(Cl)cc1)C(=O)CCC(=O)O | 4 | -1 | -27 | 8
CCOC(=O)CN1C(=O)c2ccccc2C1=O | 3 | 1 | -19 | -7
c1ccc2c(c1)OCCOCCOCCOCCOc1ccccc1OCCOCCOCCO2 | 47* | 1 | -32 | 3
CCCCN(CC)S(=O)(=O)c1ccc(C(=O)Nc2nnc(-c3cccs3)o2)cc1 | 1 | 8.6* | -45 | -12
N=C1C(c2nc3ccccc3s2)=C(O)CN1NC(=O)c1ccccc1[N+](=O)[O-] | nt | 8 | nt | nt
COc1ccc(C(=O)C(CN2CCOCC2)c2ccccc2)cc1 (stereo not drawn) | 9 | 2 | -53 | 61*
COc1ccc(S(=O)(=O)CCC(=O)N2CCN(c3ccc(F)cc3)CC2)cc1 | nt | 10* | nt | nt
CC1(C)CC(NC(=O)c2c(N)no[n+]2[O-])CC(C)(C)N1 | nt | 1 | nt | nt
CCOc1ccc(-n2nnnc2-c2nc3ccccc3s2)cc1 | 26* | 1 | -3 | -1
Cc1ccc(CSCCNC(=O)/C=C/c2ccccc2Cl)cc1 | 26 | 4 | -7 | -3
O=C(Nc1ccc(Cl)cc1)c1cc(S(=O)(=O)N2CCOCC2)cs1 | 78* | 2 | -27 | 2
CCc1nnc(NC(=O)c2cccc(S(=O)(=O)N(C)c3ccccc3)c2)s1 | 3 | 2 | -91 | 71*
Cc1cc(C)cc(-n2c(SCC(=O)NCc3ccco3)nc3ccccc3c2=O)c1 | 3 | 3 | -41 | 56*
Cc1sc2nc(C(C)Sc3n[nH]c(N)n3)[nH]c(=O)c2c1C (stereo not drawn) | nt | 1 | nt | nt
COc1cc(-c2nnc(SCc3ccccc3Cl)o2)cc(OC)c1OC | 17 | 11* | -81 | -8
SMILES | Measles CPE | RAM network inh | Yeast growth inh | Yeast life ext
COC(=O)C/C=C/[C@@H](C)[C@@H](/C=N/O[C@@H](C)c1cn([C@H](CO)Cc2ccccc2)nn1)NS(=O)(=O)c1ccc(C)cc1 | 14 | 0 | -1 | 2
Cc1ccc(NC(=O)COC(=O)CC2CCCC2)cc1Cl | nt | 1 | nt | nt
CCOC(=O)C1=NNC2(c3ccccc3)C(=O)N(c3cccc(Br)c3)C(=O)C12 (stereo not drawn) | 14 | 0 | -62 | 2
Cc1cccc(C)c1NC(=O)COC(=O)c1cccnc1 | nt | 1 | nt | nt
COC(=O)c1cc2c(C)nn(-c3ccccc3)c2s1 | 6 | 4 | -5 | -27
CCNC(=S)N1CCN(c2ccc([N+](=O)[O-])cc2)CC1 | 8 | 0 | 15 | -15
Cc1c(C(=O)NCCSCc2ccccc2Cl)cccc1[N+](=O)[O-] | 8 | 1 | -37 | -10
COCCn1c(C)cc(C(=O)COC(=O)c2ccc(Br)o2)c1C | nt | 0 | nt | nt
O=C(CCl)NC(=O)NC12CC3CC(CC(C3)C1)C2 | 7 | 1 | 15 | 35*
Cc1ccc(-n2ncc3c(SCc4cccnc4)ncnc32)c(C)c1 | nt | 0 | nt | nt
O=c1[nH]ncn1-c1cccc(C(F)(F)F)c1 | 3 | 0 | -27 | -14
Cc1ccc(C(=O)NC(C)c2ccccc2)o1 (stereo not drawn) | 34* | 0 | -32 | nt
O=[N+]([O-])c1ccc(N/N=C/c2sc(N3CCOCC3)nc2-c2ccccc2)c(S(=O)(=O)Nc2ccccc2Cl)c1 | nt | 8.4* | nt | nt
COc1ccccc1NC(=O)Nc1cc(F)ccc1F | nt | 2 | nt | nt
CCCCn1nnc(NC(=O)c2ccc(-c3cccc(Cl)c3)o2)n1 | 6 | 8.4* | -39 | -19
CSc1ccccc1NC(=O)COC(=O)c1ccccc1Cc1ccccc1 | 6 | 2 | -34 | -4
Cc1cc(/C=N/NC(=O)c2cccs2)c(C)n1-c1ccccc1 | 77* | 1 | -45 | -12
COc1ccc(C(=O)NC2CCN(C(=S)Nc3cccc(C)c3C)CC2)cc1 | 4 | 8.6* | -49 | -2
CCOc1ccccc1N(C(=O)Cn1nnnc1-c1ccc(C)o1)C(CC)C(=O)NC(C)(C)C (stereo not drawn) | 39* | 2 | -32 | -1
S=c1nn[nH]n1C12CC3CC(CC(C3)C1)C2 | 34* | 0 | -9 | 14
Oc1ccc2ccccc2c1C=Nc1ccc(N2CCOCC2)cc1 | 9 | 1 | -16 | 49*
COc1ccc(Br)cc1C(=O)N/N=C/c1ccc2c(c1)n(C)c(=O)n2C | 37* | 5 | -48 | 2
CCOc1ccc(NC(=O)CSc2nc(C)cc(C)n2)cc1 | 16 | 1 | -11 | nt
Cc1cccc(N2C(=O)C(Oc3ccc(Cl)cc3Cl)C2C=O)c1C (stereo not drawn) | 12 | 4 | -27 | 51*
CN(C)c1ccc(/C=C/c2cc[n+]([O-])cc2)cc1 | 25 | 0 | -10 | -24
SMILES | Measles CPE | RAM network inh | Yeast growth inh | Yeast life ext
CCOc1ccc(/C=C/C(=O)c2cc(Br)ccc(=O)c2O)cc1 | 2 | 5 | 93* | 4
O=C(NC1CCCCC1)N1CCN(C(c2ccccc2)c2ccccc2)CC1 | 14 | 0 | -37 | 0
CCCNC(=O)CN(C)CC(=O)Nc1ccccc1C#N | nt | 0 | nt | nt
COc1ccc(Cn2c(-c3ccc(OC)cc3)nc3c(c(=O)c4ccccc4n3C)c2=O)cc1 | 4 | 6 | -27 | 9
COc1cccc(NC(=O)c2cc(C(=O)Nc3cccc(OC)c3)n(C)n2)c1 | 24 | 11* | -60 | 6
CCOc1cc(C2c3c(oc4cc(C)c(Cl)cc4c3=O)C(=O)N2Cc2ccco2)ccc1O (stereo not drawn) | 6 | 8.4* | -62 | -8
CCc1ccccc1N/N=C(/C)c1c(O)cc(C)oc1=O | nt | -1 | nt | nt
CN(C)C(=O)CSc1nc(SCC(=O)N(C)C)n(-c2ccccc2)n1 | 28 | 0 | -36 | -20
CCN1C(=O)/C(=C\c2ccco2)C(C(=O)OC)=C1C | 9 | 0 | -25 | -31
CC(/C=N/n1c(COc2ccccc2)n[nH]c1=S)=C\c1ccccc1 | 7 | 8.4* | -2 | -11
COc1cccc(-c2cc(C(=O)Nc3nc4ccccc4s3)c3ccccc3n2)c1 | 13 | 4 | -35 | -9
FC(F)(Cl)c1nnc2ccc(Cl)nn12 | nt | 2 | nt | nt
